# Source: ChEMBL document CHEMBL5620388, “Quinolone analogues of benzothiazinone: Synthesis, antitubercular structure-activity relationship and ADME profiling” (Eur J Med Chem, 2023)
# Legend:
# Format in all cases: functional
# [1] = tested on: Mycobacterium tuberculosis; assay: Antitubercular activity against Mycobacterium tuberculosis harboring DprE1 p116S mutant assessed as reduction in bacterial growth incubated for 14 days; settings: time 14 day
# Method in brief: (§1)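 Strains were H37Rv, the fluoroquinolone-resistant GyrA G88C mutant, and the dprE1 P116S and C387S mutants. All were cultured in standard Middlebrook 7H9 with ADC supplement.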
# [2] = tested on: Mycobacterium tuberculosis; assay: Antitubercular activity against moxifloxacin-resistant Mycobacterium tuberculosis assessed as reduction in bacterial growth incubated for 14 days; settings: 336 h, time 14 day; method in brief: as §1
# [3] = tested on: Mycobacterium tuberculosis; assay: Antitubercular activity against Mycobacterium tuberculosis harboring DprE1 C387S mutant assessed as reduction in bacterial growth incubated for 14 days; settings: time 14 day; method in brief: as §1
Structure (SMILES),MIC90 [1] [µM],MIC90 [2] [µM],MIC90 [3] [µM]
O=C(NCCc1ccc(C(F)(F)F)cc1)c1c[nH]c2c([N+](=O)[O-])cc(C(F)(F)F)cc2c1=O,0.5,0.9,54.2
O=C(NCCc1ccc(F)cc1)c1c[nH]c2c([N+](=O)[O-])cc(C(F)(F)F)cc2c1=O,1,1.9,>62
O=C(NCCc1ccc(Cl)cc1)c1c[nH]c2c([N+](=O)[O-])cc(C(F)(F)F)cc2c1=O,17,1.9,44.8
NNC(=O)c1ccncc1 [ISONIAZID],2,3.6,3.3
COc1c(N2C[C@@H]3CCCN[C@@H]3C2)c(F)cc2c(=O)c(C(=O)O)cn(C3CC3)c12 [MOXIFLOXACIN],0.1,6.3,0.05
